ATG4B inhibitor: blocks human ATG4B protease cleavage of LC3 substrate. Q9Y4P1. 340,000 compounds, 0.51% hits. ATG4B cleavage of LC3-PLA2, NBD-HPC fluorescence, 1 h. AID 504462. inhibition, % at 8.33 µM; in the data active = inhibition above about 40%
B2AR ag: human beta-2 adrenergic receptor agonism by FAP. response, % (concentration not given with the values). Am2.2-beta2AR cells, FAP receptor internalization, flow cytometry. P07550. 340,000 compounds, 0.43% hits. AID 504454;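 active = response above a set limit, near 3 SD of response in nonfluorescent compounds, cut at about 42% in these data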
MEKK3 PB1 HTS: MEKK3-MEK5 PB1 interaction, increase or decrease; 290,000 compounds, 1.4% hits; bead-based flow cytometry, Alexa488-MEK5 binding to MEKK3; actives lie on both sides; 0 = blocked by unlabeled MEK5, 100 = vehicle; AID 1529; binding response (% of control), % at 10 µM; Q99759;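 active = binding response more than 3 SD above or below the average of its plate-row segment, actives on both sides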;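 also: Alexa488 bead fluorescence after subtracting the streptavidin-only scavenger bead signal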
Target sequence (Q99759 whole entry, looked up): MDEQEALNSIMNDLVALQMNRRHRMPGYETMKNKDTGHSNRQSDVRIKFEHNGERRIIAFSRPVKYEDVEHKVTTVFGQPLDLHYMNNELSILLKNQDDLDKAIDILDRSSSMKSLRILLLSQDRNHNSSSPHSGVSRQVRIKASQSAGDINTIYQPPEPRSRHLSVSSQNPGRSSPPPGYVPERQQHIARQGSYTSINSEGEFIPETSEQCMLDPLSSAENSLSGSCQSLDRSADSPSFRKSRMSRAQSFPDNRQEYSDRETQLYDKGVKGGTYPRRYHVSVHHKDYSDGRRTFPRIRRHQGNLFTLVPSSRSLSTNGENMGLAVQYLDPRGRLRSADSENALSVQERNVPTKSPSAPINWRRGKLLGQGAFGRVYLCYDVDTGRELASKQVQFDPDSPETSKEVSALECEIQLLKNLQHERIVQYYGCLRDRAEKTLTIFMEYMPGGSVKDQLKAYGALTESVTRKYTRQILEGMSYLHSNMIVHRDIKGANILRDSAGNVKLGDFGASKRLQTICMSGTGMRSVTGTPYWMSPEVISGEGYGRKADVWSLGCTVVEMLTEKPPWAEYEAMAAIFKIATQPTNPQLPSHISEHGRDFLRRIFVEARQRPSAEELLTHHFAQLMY
MEKK2 mut-MEK5: signal of MEK5 binding to mutant human MEKK2 PB1 domain; AID 1530; bead flow cytometry, Alexa488-MEK5 binding to MEKK2 mutant; 290,000 compounds, 0.35% hits; percent response, % at 10 µM; in the data active = percent response above about 24%, passing the limit was not always enough
Dynein cargo inh: dynein cargo transport inhibition. 3617.4 mouse cells, GR-EGFP nuclear translocation imaging; test concentration mostly 20 µM; stimulated with dexamethasone, 1 µM; stronger effect = lower value. z-score, hits read low. 220,000 compounds, 0.47% hits;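 active = plate z-score of nuclear minus cytoplasmic receptor signal below a set negative limit, without overly bright fluorescence or cell loss, cut at about -3.5 in these data, passing the limit was not always enough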;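 also: z-score of nuclear minus cytoplasmic ring GR-EGFP intensity difference per well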
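Also added: dexamethasone, 1.0 µM final. Medium: tet-free, stripped-serum medium. Detection: fixed, Hoechst-stained cells imaged at 10x for EGFP. Read-out: nuclear-to-cytoplasmic GR-EGFP distribution per well. Times: induction 48 h, compound 1 h, agonist 30 min.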
MEKK2wt PB1 HTS: raises or lowers MEK5 binding to wildtype human MEKK2 PB1 domain; binding response (% of control), % at 10 µM; bead flow cytometry, Alexa488-MEK5 binding to MEKK2 WT; actives lie on both sides; 290,000 compounds, 1.1% hits; AID 1531; in the data active = binding response below about 67% or above about 130%
An asterisk follows results filed as active; / = no result shown; [ ] = dose if it differs, or a comment. Most compounds without a hit are left out; they make up all but 2.9% or so of the library.

SMILES	ATG4B inhibitor	B2AR ag	MEKK3 PB1 HTS	MEKK2 mut-MEK5	Dynein cargo inh	MEKK2wt PB1 HTS
Cc1c(O)ccc2c(CC(=O)N[C@@H](Cc3ccc(O)cc3)C(=O)O)cc(=O)oc12	-2.8	0.5	110.0	11.0	/	108.0
CCOC(=O)C1CCN(c2ccc(Cl)nn2)CC1	23.0	-7.7	105.0	4.0	1.06	-3.0*
COc1ccc(OC)c(-c2csc(NC(=O)COC(=O)c3ccc(NC(=O)CC#N)cc3)n2)c1	-18.7	42.4*	/	/	/	/
CC(=O)Nc1ccc(S(=O)(=O)NCCC(=O)OCC(=O)NCc2ccccc2)cc1	-11.1	4.7	/	/	/	/
CCOC(=O)C(CCCOc1ccc(C)cc1)C(=O)OCC	0.8	0.9	102.0	4.0	0.265	103.0
Cc1ccc(C(=O)N/C(=C\c2ccc(-c3ccc([N+](=O)[O-])cc3)o2)C(=O)NC2CCS(=O)(=O)C2)cc1 (stereo unspecified)	-14.9	-49.2	98.0	8.0	-0.0792	4.0*
CC(C)C[C@H]1CN=C(Nc2ccccc2)N1CCCC1CCCC1	10.4	23.9	102.0	11.0	/	117.0
COc1ccc(S(=O)(=O)N2N=C(c3cccc(NS(C)(=O)=O)c3)CC2c2ccco2)cc1 (stereo unspecified)	-7.0	8.7	100.0	21.0	/	14.0*
CCOc1ccc(NCc2cccn2-c2nnc(N3CCC(C(=O)NCCCN4CC(C)CC(C)C4)CC3)s2)cc1 (stereo unspecified)	9.0	23.3	105.0	23.0	/	137.0*
O=[N+]([O-])c1cc(-c2ncccn2)c([N+](=O)[O-])s1	8.1	11.5	100.0	0.0	-3.87*	99.0
CN(CCCC[C@H](CNCc1ccc(-c2ccccc2)cc1)N1C[C@H](c2ccccc2)N(CCc2ccc(Cl)c(Cl)c2)C(=O)C1=O)Cc1ccc(-c2ccccc2)cc1	/	/	113.0	78.0*	1.41	228.0*
CCn1nc(C)cc1C(=O)N(C)C1CCCN(Cc2ccccc2F)C1 (stereo unspecified)	18.9	-10.1	101.0	7.0	/	103.0
O=C(C1=C(O)C(=O)N(CCN2CCOCC2)C1c1ccc(F)cc1)c1cc2ccccc2o1 (stereo unspecified)	-15.0	75.3*	102.0	6.0	/	103.0
CCOC(=O)c1c(NC(=S)Nc2ccccc2)sc(C)c1C	-6.4	5.0	82.0	4.0	-0.556	93.0
NNc1nc2c(-c3ccc(Cl)cc3)nnn2c2ccccc12	5.8	-36.2	103.0	8.0	1.23	106.0
COc1ccc(N2CC(C(=O)NC3CCSC3=O)CC2=O)cc1 (stereo unspecified)	-10.7	1.0	103.0	1.0	/	103.0
O=c1[nH]c(SCc2ccccc2Cl)nc2c1CCCC2	17.7	0.1	104.0	5.0	-0.0377	104.0
COc1ccc(NS(=O)(=O)c2cccc(C(=O)NNC(=O)c3ccc(Br)o3)c2)cc1	0.0	5.8	/	/	/	/
Cc1nn(-c2ccccc2)c(N)c1-c1ccccc1	1.5	4.6	109.0	-9.0	-0.447	106.0
C/C(=N\NC(=O)c1ccc(O)cc1)c1ccc2c(c1)OCCO2	0.1	-6.3	/	/	/	/
Cc1ccc(OCC(O)Cn2c3ccccc3c3ccccc32)cc1 (stereo unspecified)	3.7	2.0	106.0	6.0	-0.172	109.0
CCOc1cccc2sc(N(CCN(C)C)C(=O)c3cc4ccccc4cc3OC)nc12	8.3	21.3	101.0	19.0	/	149.0*
COc1ccc(C)cc1NC(=O)NNS(=O)(=O)c1ccc(NC(C)=O)cc1	4.9	0.7	39.0*[inhibitor]	-8.0	/	47.0*[inhibitor]
COc1ccc(OC)c(/C(O)=C/C(=O)C(=O)Nc2cc(C)ccc2OC)c1	6.3	6.9	92.0	-1.0	-1.04	93.0
Cc1cc(O)c(-c2cc(O)c(C)cc2O)cc1O	0.3	34.6	105.0	2.0	-5.99*	100.0
O=S(=O)(Nc1nc(-c2ccccc2)cs1)c1cccc(C(F)(F)F)c1	-2.8	1.5	91.0	0.0	/	92.0
CC(C)(C)C(=O)N1N=C(c2cccc(NS(C)(=O)=O)c2)CC1c1cccs1 (stereo unspecified)	-0.3	0.4	102.0	-12.0	0.103	89.0
COc1cccc(C2CC(c3cccs3)=NN2S(C)(=O)=O)c1 (stereo unspecified)	-1.7	0.4	100.0	19.0	-0.569	3.0*
Cc1cc(C)c2nc(NNC(=O)c3ccc(S(=O)(=O)N4CC(C)CC(C)C4)cc3)sc2c1 (stereo unspecified)	-1.1	43.4*	109.0	1.0	0.13	99.0

Screens (PubChem)
